Entries after “also recorded” stand apart in the source; their conditions may differ.
Experiments:
[1] = TentaGel bead control with free fluorescein; assay type: binding; settings: peptide on TentaGel beads; fluorescence microscopy
Method in brief: (§1)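 Peptide beads were washed free of DMF, blocked 3 h in SuperBlock (PBS, 0.05% Tween-20) and rinsed with water. About 10–12 beads were shaken with fluorescent probe for 24 h at 4 °C, with fresh probe added for repeated cycles. Beads were then water-washed and viewed by fluorescence microscopy. Peptide-free beads set background. Labelled RNAs were gel-purified (20% denaturing PAGE), stored in 10 mM HEPES pH 7.4 and renatured.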

F-TAR RNA = assay: TentaGel bead fluorescence assay with F-TAR RNA; assay type: binding; settings: peptide on TentaGel beads, fluorescence microscopy
[2] = tested on: F-H69 (fluorescein-labeled Ψm^3ΨΨ); assay: Quantum dot; assay type: binding, E. coli; settings: Qdot analysis; 1 nM F-H69, 1 nM Qdot 655, 16 h at 4 °C
Method in brief: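 F-H69 was pre-incubated 1 h at 4 °C with anti-fluorescein Qdot 655, then with beads 16 h at 4 °C. Washes: PBS, SuperBlock, then 0.005% TX-100. Per-bead Qdot (em 655 nm) and fluorescein (em 521 nm) pixel intensities (1–255) taken at predefined exposures. Peptide-free beads served as control.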

[3] = tested on: F-18S RNA (human A-site rRNA); assay: TentaGel bead fluorescence assay with F-18S RNA; assay type: binding; settings: peptide on TentaGel beads; fluorescence microscopy
Method in brief: as §1

H69 RNA = settings: relative to NQVANHQ-NH2 (1:1), ref [15b]; cited from earlier work
human H69 = settings: relative to NQVANHQ-NH2; due to non-specific binding, ref [15b]; cited from earlier work

| Substance | on-bead interaction with free fluorescein [1] | on-bead interaction with F-TAR RNA (F-TAR RNA) | bead intensity compared with STYTSVS beads [2] | on-bead interaction with F-18S RNA [3] | on-bead interaction with F-TAR RNA (F-TAR RNA; listed as STYSTVS) | stoichiometry with H69 (H69 RNA) | selectivity with human H69 (human H69) |
| --- | --- | --- | --- | --- | --- | --- | --- |
| NQVANHQ | do not show any fluorescence | did not show any interaction; also recorded: do not show any fluorescence | higher than STYTSVS beads | did not show any interaction; also recorded: do not show any fluorescence | – | – | – |
| STYTSVS | do not show any fluorescence | with the exception those containing STYTSVS and F-TAR RNA | – | do not show any fluorescence | showed interaction | – | – |
| neomycin | – | – | – | – | – | higher stoichiometries | lower selectivity with human H69 |

From paper PMC3594512 (Bioorganic & medicinal chemistry, 2013)
